Holding throughout (assay type): cell-based
Assay [1] deals with T1, Short transient receptor potential channel 6 (Mus musculus) (UniProt Q61143).
T1 sequence (whole entry): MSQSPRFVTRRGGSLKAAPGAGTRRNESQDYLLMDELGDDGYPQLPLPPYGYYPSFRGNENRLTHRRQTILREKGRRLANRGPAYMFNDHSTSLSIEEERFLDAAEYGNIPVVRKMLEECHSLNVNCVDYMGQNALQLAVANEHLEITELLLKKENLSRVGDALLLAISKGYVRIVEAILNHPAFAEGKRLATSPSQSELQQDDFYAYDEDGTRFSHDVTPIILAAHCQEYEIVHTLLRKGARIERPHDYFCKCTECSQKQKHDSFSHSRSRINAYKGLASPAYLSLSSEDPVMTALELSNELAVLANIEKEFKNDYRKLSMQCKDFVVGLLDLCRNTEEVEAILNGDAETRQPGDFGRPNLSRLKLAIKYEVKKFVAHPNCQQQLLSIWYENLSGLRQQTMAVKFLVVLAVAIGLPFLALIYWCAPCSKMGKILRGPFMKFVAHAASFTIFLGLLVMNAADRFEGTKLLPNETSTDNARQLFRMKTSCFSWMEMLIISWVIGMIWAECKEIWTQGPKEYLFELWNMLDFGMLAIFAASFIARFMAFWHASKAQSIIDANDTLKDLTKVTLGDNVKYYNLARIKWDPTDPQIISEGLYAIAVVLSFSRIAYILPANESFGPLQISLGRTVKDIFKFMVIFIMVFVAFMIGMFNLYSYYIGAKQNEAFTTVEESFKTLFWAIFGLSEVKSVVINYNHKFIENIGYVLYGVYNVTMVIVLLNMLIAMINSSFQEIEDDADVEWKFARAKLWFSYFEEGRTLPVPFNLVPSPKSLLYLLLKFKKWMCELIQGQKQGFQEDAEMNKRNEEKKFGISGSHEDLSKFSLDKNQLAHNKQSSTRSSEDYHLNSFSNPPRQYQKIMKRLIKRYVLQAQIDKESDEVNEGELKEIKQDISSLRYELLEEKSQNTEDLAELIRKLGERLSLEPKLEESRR
In words: Agonist activity at mouse TRPC6 expressed in HEK293 cells co-expressing Gq11-PLCbeta fused M5 receptor assessed as increase in intracellular calcium level measured for 2.5 mins by Fluo-8-AM dye-based fluorescence assay. A general note: Calcium assays in cells follow changes in intracellular calcium, usually with a dye or a luminescent sensor.

Assay [2] deals with T2, Short transient receptor potential channel 3 (Homo sapiens) (UniProt Q13507).
T2 sequence (whole entry): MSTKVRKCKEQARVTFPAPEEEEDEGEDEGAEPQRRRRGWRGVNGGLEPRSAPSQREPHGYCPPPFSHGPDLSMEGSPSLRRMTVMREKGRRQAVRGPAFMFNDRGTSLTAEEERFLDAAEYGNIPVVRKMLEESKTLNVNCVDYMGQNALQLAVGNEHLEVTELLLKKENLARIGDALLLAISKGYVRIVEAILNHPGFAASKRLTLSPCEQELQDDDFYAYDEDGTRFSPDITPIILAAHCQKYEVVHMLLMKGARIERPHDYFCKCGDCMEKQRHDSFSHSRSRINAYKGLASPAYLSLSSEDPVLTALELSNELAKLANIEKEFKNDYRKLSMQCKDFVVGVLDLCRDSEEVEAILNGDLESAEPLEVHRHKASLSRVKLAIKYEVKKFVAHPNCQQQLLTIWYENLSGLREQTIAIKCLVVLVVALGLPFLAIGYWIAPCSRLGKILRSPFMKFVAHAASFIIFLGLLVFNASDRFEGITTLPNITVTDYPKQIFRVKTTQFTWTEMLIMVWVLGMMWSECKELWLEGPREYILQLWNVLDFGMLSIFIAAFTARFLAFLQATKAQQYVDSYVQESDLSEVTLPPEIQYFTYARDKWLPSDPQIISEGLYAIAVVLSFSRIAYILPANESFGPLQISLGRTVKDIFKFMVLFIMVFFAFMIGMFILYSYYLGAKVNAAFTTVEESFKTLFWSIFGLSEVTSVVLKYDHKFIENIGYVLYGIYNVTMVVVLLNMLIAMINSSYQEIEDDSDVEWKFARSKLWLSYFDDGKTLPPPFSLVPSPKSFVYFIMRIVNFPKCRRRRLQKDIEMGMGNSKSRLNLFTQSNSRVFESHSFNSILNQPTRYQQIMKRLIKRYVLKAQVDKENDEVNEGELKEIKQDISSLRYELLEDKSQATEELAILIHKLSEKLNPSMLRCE
Description: Agonist activity at human TRPC3 expressed in HEK293 cells assessed as increase in intracellular calcium level measured for 2.5 mins by Fluo-8-AM dye based fluorescence assay. The method in brief:
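HEK293 cells stably expressing human TRPC3, run on a FlexStation at 32 °C. Loaded with FMP dye, or Fluo-type Ca2+ dye with 2 mM probenecid. Extracellular NaCl/HEPES saline, pH 7.4, with 2 mM Ca2+ (standard) or 0.5 mM Ca2+. Read as F/F0. In 0.5 mM Ca2+, FMP EC50 from a Hill fit, n = 6.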

Assay [3] has as its target T1, Short transient receptor potential channel 6 (Mus musculus). Description: (§1) Agonist activity at mouse TRPC6 expressed in HEK293 cells co-expressing Gq11-PLCbeta fused M5 receptor assessed as induction of membrane potential depolarization measured for 2.5 mins by FLIPR assay. In short, it runs like this: (§2)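 Mouse TRPC6/M5 stable HEK293 cells loaded with FLIPR membrane potential dye in extracellular solution containing 2 mM CaCl2, pH 7.4. Varying compound concentrations are applied, with 1 μM carbachol as reference, and read on a microplate reader at 32 °C. The increase in fluorescence (ΔF/F0) indicates depolarization. The concentration–response curve gives EC50, n = 6.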

The target in assay [4] is T3, Short transient receptor potential channel 6 (Mus musculus, UniProt Q61143).
T3 sequence (Q61143 whole entry): T1 sequence (whole entry)
The description is as §1. The method in brief:
as §2

Assay [5] concerns the target Transient receptor potential cation channel subfamily V member 1 (Homo sapiens) (UniProt Q8NER1). Description: Inhibition of human TRPV1 expressed in HEK293 cells assessed as decrease in capsaicin-evoked increase in intracellular calcium level at 22 uM preincubated for 2 mins followed by capsaicin addition measured for 2.5 mins by Fluo8-AM dye-based fluorescence assay relative to control. The method in brief: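 Same TRP panel as for the stimulation tests, with FMP dye for TRPC4 and M5 and Fluo8-AM for TRPA1, V1 and M8. Compound applied for 2 min before the channel agonist (TRPC4: 1 μM DAMGO). Inhibition of the agonist response measured on a FlexStation at 32 °C.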

In ChEMBL document CHEMBL4014306, “Pyrazolopyrimidines as Potent Stimulators for Transient Receptor Potential Canonical 3/6/7 Channels” (J Med Chem, 2017) one finds Activity, EC50 and inhibition data, which are given here for two compounds.

Structures are written as SMILES. The source made the active and inactive calls. The calls are words filed in the database; no cut-off is given here.

Chain of Transient receptor potential cation channel subfamily V member 1 (Homo sapiens) (Q8NER1 whole entry): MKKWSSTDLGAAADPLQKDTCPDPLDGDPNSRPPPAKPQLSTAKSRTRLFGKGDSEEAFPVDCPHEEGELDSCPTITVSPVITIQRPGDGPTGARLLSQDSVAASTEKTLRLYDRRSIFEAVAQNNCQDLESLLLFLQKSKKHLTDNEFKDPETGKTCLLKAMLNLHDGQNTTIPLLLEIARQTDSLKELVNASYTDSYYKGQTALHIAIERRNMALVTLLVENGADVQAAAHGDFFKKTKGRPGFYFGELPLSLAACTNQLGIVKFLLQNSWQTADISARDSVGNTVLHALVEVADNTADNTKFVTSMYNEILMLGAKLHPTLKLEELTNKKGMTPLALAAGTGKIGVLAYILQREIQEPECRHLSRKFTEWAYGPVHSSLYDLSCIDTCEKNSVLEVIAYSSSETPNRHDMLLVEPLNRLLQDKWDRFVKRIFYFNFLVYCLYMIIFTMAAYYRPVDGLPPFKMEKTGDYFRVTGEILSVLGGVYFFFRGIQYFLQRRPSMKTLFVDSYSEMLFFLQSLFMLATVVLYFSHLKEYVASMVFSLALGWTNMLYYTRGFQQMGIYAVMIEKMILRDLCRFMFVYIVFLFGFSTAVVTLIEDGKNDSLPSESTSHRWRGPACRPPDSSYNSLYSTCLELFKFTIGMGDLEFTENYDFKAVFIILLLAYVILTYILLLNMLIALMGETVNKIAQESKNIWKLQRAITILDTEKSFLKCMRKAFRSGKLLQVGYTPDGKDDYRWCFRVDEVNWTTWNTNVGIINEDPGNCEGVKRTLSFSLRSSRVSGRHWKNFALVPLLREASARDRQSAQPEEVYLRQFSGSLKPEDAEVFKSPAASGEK

What is called EC50 is the concentration that produces a half-maximal response. Regarding `CCOC(=O)N1CCC(c2cc(O)n3nc(C)c(-c4ccc(F)cc4)c3n2)CC1`, the Activity result in assay [1] and in assay [3] was “Dose-dependent effect” throughout. Moreover, the result in assay [2] was inactive. The half-maximal effective concentration (EC50) in assay [4] was found to be 1400 nM.
As a reminder, the inhibition is how much of the control response was suppressed. On to `CCOC(=O)N1CCC(c2cc(O)n3nc(C)c(-c4ccc(C(F)(F)F)cc4)c3n2)CC1`, for which the inhibition in assay [5] is less than 20%.
